# From PubChem BioAssay
# m5-HT2A agonist: activates the mouse 5-HT2A serotonin receptor | P35363 | CHO-K1 mHTR2A beta-arrestin complementation, luminescence; percent of 30 µM serotonin response | activation, % at 7.6 µM | 360,000 tested, 0.66% active;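 active = activation above a run cutoff, the mean activation of all tested compounds plus 3 SD, cut at about 14% in these data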;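 also: 0% = plate median of compound wells and 100% = 30 µM serotonin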
# TbMetRS inhib: blocks T. brucei methionyl-tRNA synthetase activity. inhibition, % at 11.9 µM. 360,000 tested, 0.4% active. purified T. brucei MetRS, ATP depletion, Kinase-Glo luminescence;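 active = inhibition above a per-plate cutoff of the control wells' mean inhibition plus 3 SD, cut at about 5.5% in these data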;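 also: 0% = DMSO wells median and 100% = median of wells with control inhibitor compound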
#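 Measured by: Kinase-Glo luciferase luminescence reporting remaining unconsumed ATP. Material: purified T. brucei MetRS enzyme. Doses: 11.9 µM compound single dose, 0.9% DMSO. Medium: HEPES buffer containing pyrophosphatase, BSA, spermine, DTT. Times: 15 min preincubation, 2 h reaction, all 25 °C. Reagent: methionine, ATP and bulk E. coli tRNA.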
# MsrA inhibitor: bovine MsrA inhibition | AID 651718 | purified bovine MsrA, absorbance read-out | 360,000 tested, 0.75% active | inhibition, % at 15.5 µM; in the data active = inhibition above about 4.5%;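 also: 0% = vehicle wells with enzyme and 100% = reference inhibitor wells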
# AI-2 QS mod: modulators of Vibrio harveyi AI-2 quorum sensing system; Vibrio harveyi JMH597 AI-2 luminescence/OD600 ratio, 9 h; hits give low values; strain lacks LuxN and CqsS sensors; 0 = neutral-control median; activity change, % at 7.5 µM; 300,000 tested, 0.4% active; in the data active = activity change below about -75%, passing the limit was not always enough; inconclusive = no clear call, values can overlap the other calls;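 also: luminescence divided by OD600 gain over 9 h not by final OD600 alone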
# AHR act: human AHR activation; P35869; AID 2796; activation, % at 5 µM; 320,000 tested, 2.5% active; AHR-responsive luciferase reporter cells, luminescence; in the data active = activation above about 47%;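 also: 0% = vehicle wells and 100% = reference agonist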
# Target sequence (P35869 whole entry, looked up): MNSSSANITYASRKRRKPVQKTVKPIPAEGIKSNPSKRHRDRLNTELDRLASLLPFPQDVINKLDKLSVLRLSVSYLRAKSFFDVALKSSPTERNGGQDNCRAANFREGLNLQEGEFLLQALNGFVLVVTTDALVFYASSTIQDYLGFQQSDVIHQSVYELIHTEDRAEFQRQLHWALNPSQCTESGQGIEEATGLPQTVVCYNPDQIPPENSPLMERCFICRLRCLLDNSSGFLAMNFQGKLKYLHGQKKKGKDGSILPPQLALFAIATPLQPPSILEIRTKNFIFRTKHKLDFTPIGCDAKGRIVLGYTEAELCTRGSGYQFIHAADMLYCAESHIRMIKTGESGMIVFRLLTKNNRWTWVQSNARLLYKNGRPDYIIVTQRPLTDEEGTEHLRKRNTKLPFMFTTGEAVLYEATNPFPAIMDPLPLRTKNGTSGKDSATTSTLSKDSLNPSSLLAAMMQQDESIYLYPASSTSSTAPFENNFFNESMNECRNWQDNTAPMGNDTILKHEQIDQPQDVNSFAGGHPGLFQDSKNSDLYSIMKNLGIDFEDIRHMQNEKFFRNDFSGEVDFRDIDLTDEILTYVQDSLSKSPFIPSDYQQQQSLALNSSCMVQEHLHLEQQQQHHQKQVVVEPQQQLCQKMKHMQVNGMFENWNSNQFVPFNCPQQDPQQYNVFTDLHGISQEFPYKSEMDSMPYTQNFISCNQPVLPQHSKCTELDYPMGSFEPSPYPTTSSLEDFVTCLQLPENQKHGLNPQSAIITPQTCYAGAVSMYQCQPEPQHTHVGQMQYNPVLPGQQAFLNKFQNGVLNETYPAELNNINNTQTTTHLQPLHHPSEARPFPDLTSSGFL
# MsrA act: bovine methionine sulfoxide reductase A activation; 360,000 tested, 0.3% active; activation, % at 10.6 µM; purified bovine MsrA, absorbance read-out; in the data active = activation above about 7.5%;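 also: 0% = vehicle and 100% = reference activator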
# AHR act confirm: human AHR activation, confirmation; shares compounds with AHR act; activation, % at 9 µM; 2,300 tested, 87% active; human cells, AHR-responsive luciferase reporter, luminescence; in the data active = activation above about 49%;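 also: HepG2 hepatoma cells carrying a DRE-driven firefly luciferase reporter; 0% = vehicle wells and 100% = reference agonist wells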
# PXR counter: counter-screen for AHR activators: human PXR activators; 2,300 tested, 88% active; shares compounds with AHR act; activation, % at 11.6 µM; cell-based PXR reporter, luciferase luminescence; AID 434939; in the data active = activation above about 11%;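 also: human hepatoma DPX-2 cells expressing full-length human PXR; 0% = DMSO and 100% = reference agonist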
# Active calls of the source: *; ? = inconclusive; · = no result given. Only some compounds are listed: those with a hit (about 4.4% of all), similar ones and a draw of the others.
SMILES,m5-HT2A agonist,TbMetRS inhib,MsrA inhibitor,AI-2 QS mod,AHR act,MsrA act,AHR act confirm,PXR counter
COc1ccc(NC(=O)Nc2cccnc2)c(OC)c1,-5,0,2,3,91*,-2,115*,12*
O=C(Nc1ccc(-c2nc3cccnc3s2)cc1)c1ccc(Cl)nc1,-2,-1,1,15,86*,-3,5,11*
CCNC(=O)C1(C)CCN(C(=O)c2cccnc2SC)C1 (stereo not drawn),8,0,-1,·,·,-8,·,·
CNC(=O)c1[nH]cnc1C(=O)Nc1ccc(OC)cc1,0,0,0,13,126*,-1,124*,27*
Cc1ccc(C(=O)Nc2ccc3c(c2)OCO3)cc1NC(=O)c1ccco1,2,0,-1,12,122*,0,86*,33*
Cc1ccc(/C=N/n2cc(-c3ccccc3)[nH]c2=S)s1,-3,0,3,39,96*,-1,84*,·
Cc1cc(/C=C(\C#N)C(=O)NCC2CCCO2)c(C)n1-c1ccc(Cl)cc1 (stereo not drawn),-7,0,4,2,8,-3,·,·
O=C(Nc1ccccc1C(=O)Nc1ccccc1)c1cccs1,0,0,-1,22,92*,-1,89*,30*
COc1nc(Nc2ccc3c(c2)OCO3)nc(OC)n1,0,-1,-1,0,119*,-2,109*,18*
N/C(=N\OC(=O)c1cc(Br)ccc1Cl)c1ccccn1,3,0,2,7,108*,-4,61*,12*
CC(C)CN1CCN(C(=O)CCc2nnc(Cc3c[nH]c4ccccc34)o2)[C@@H](C)C1=O,1,0,1,0,·,-6,·,·
c1ccc2c(c1)[nH]c1c(N3CCN(C4CCCCC4)CC3)ncnc12,6,2,1,32,80*,2,68*,14*
CCOc1ncccc1C(=O)Nc1nnc(C2CC2)s1,2,0,1,5,104*,-2,95*,36*
COc1ccc(O)c(-c2cc(-c3cccs3)[nH]n2)c1,5,-2,0,25,87*,-10,138*,26*
CCCS(=O)(=O)NC(=O)C1(C)CCCN(C(=O)c2cc(-c3cccs3)oc2C)C1 (stereo not drawn),-1,0,1,·,·,0,·,·
C/C(=C1/C(=O)N(c2ccc([N+](=O)[O-])cc2)N=C1c1ccccc1)N(C)C,·,·,·,·,87*,·,37,29*
C[C@H](O)[C@@H]1C(=O)N2CCc3c([nH]c4c(-c5ccccc5)cccc34)[C@@H]2C[C@@H]1N(C)C(=O)c1ccco1,·,·,1,·,·,·,·,·
CC1(C)Oc2cc3oc(=O)ccc3c3c2C2C1CCC(C)(O3)C2O (stereo not drawn),5,0,2,·,·,-6,·,·
COc1ccc(C(=O)N2CCc3ccccc32)cc1,0,0,-1,40,5,-1,·,·
Cn1cc(-c2nc3ccccc3[nH]2)c2ccccc21,-7,1,2,9,138*,-5,122*,64*
C=CCn1c(O)c(N=Nc2ccccc2O)c2ccccc21,0,0,1,·,82*,0,87*,33*
COc1ccc(CC(=O)NNC(=O)COc2ccc(Cl)cc2C)cc1S(=O)(=O)N1CCOCC1,0,0,-1,·,0,-6,·,·
COc1ccc(NC(=O)CSc2nc3ccsc3c(=O)n2CCC(=O)O)cc1,2,0,0,·,·,-4,·,·
COc1cccc(-c2ncc3ccccc3c2COC(=O)CCCC(=O)O)c1,-1,0,0,·,4,-1,·,·
O=C(/C=C/c1ccccc1Cl)NNC(=O)c1cccs1,-1,-1,-1,8,0,-8,·,·
SMILES,m5-HT2A agonist,TbMetRS inhib,MsrA inhibitor,AI-2 QS mod,AHR act,MsrA act,AHR act confirm,PXR counter
CCc1nc2ccc(C(=O)NCCN3CCNC3=O)cn2c1N(CC)CCOC,-1,0,0,·,·,-2,·,·
Clc1cccc(-c2nc(-c3ccccn3)no2)c1,-3,-1,0,15,104*,-11,41,-2
O=C1CCN(Cc2ccccc2)C=C1c1ccc2ccccc2c1,-9,0,0,·,83*,-5,108*,40*
CC(C)CCNC(=O)CCC(=O)NNc1nc2ccccc2c2nc(-c3ccccc3)nn12,5,0,1,14,16,-4,·,·
Cc1cccc(Cl)c1NC(=O)N(C)c1ccccc1,·,·,0,·,·,·,·,·
COc1ccc(-c2cc(C#N)nc(NN)n2)cc1,9,4,1,13,46,-3,·,·
N#CC1=C(N)Oc2c(ccc3cccnc23)C1c1cccnc1 (stereo not drawn),-5,0,2,17,10,-3,·,·
CCOC(=O)c1[nH]c2ccccc2c1NC(=O)CC(C)C,6,-1,1,10,18,-9,·,·
O=C(Nc1nccs1)c1ccc(-c2ccc(Cl)cc2)o1,1,-1,3,21,84*,-8,37,26*
Cc1ccc(C)c(OCCSc2nnc(-c3cccnc3)n2N)c1,-5,0,-1,17,94*,-3,66*,30*
O=S(=O)(Nc1cccc(-c2nc3cccnc3s2)c1)c1cccs1,-5,0,1,-4,5,-1,·,·
Cc1ccc(C)c(NC(=O)c2nc(Cl)ccc2Cl)c1,0,0,0,27,81*,-2,106*,112*
COc1cccc(C(=O)Nc2ccccc2N2CCCC2)c1,-4,0,0,22,2,-2,·,·
O=C(Nc1ccc2c(c1)OCO2)c1cccc(S(=O)(=O)N2CCOCC2)c1,7,0,0,23,112*,-9,91*,36*
c1ccc(-c2noc(-c3ccc4c(c3)OCO4)n2)cc1,6,0,1,36,87*,-3,16,10
N/C(=N\c1nc2ccccc2o1)NC(=O)c1ccccc1,0,0,2,-2,184*,-2,180*,94*
CCO[C@H]1OC(C(=O)NCc2nc3ccccc3[nH]2)=C[C@@H](C)[C@@H]1CCCO,8,2,-1,7,2,-4,·,·
CCCn1c(SCC(=O)NCCCN2CCCC2=O)nc2ccccc2c1=O,3,0,-1,·,0,-7,·,·
COc1ccc(-c2nc3n(c2C)Cc2ccccc2-3)cc1,4,-1,0,11,80*,-2,149*,17*
S=C(NCc1ccccc1)NCc1ccccc1Cl,-1,0,-1,10,·,-8,·,·
COc1ccc(-c2sc3cc4c(cc3c2C#CC2(O)CCCCC2)OCO4)cc1,-1,0,3,·,96*,-2,81*,63*
